From PMC2199177 (The Journal of Experimental Medicine, 1997)

Tests used:
S17 CTL [1] = test: Interferon γ assay; format: cell-based
Method in brief: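 CTL were incubated with peptide-sensitized P815 targets as in the cytotoxicity assay, with peptide derivatives at 10−6–10−11 M, some runs with SF1-1.1.1 Fab′ (anti-Kd α3) to block CD8 participation. After 24 h, supernatant IFN-γ was measured by ELISA and values were normalized to the wt ligand. Triplicates, at least two experiments.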

S14 CTL [2] = test: 51Cr-release assay; format: cell-based; conditions: without Fab'
Method in brief: (§1)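 51Cr-labeled P815 targets (2 × 10^3/well) in DMEM with FCS (5%) and Hepes (10 mM) plus 10-fold peptide dilutions, 10−6–10−13 M. Cloned CTL (6 × 10^3/well) added, 4 h at 37°C, then supernatant 51Cr counted. Specific lysis was derived from spontaneous and total release. Relative activity is the wt half-maximal-lysis concentration divided by the variant's, normalized by relative Kd competitor activity. Triplicates, at least two experiments.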

S17 CTL [3] = test: 51Cr-release assay; format: cell-based; conditions: without Fab'
Method in brief: as §1

T1 CTL = test: 51Cr-release assay; format: cell-based; conditions: without Fab'
Method in brief: as §1

S14 CTL [4] = conditions: ref [4]; cited from earlier work

For IASA-YIPSAEK(ABA)I [WT], the “effect of blocking of CD8 (SF1-1.1.1 Fab') on IFN-γ production” value (S17 CTL [1]) was “substantially increased”.

In the case of IASA-YIPSAAK(ABA)I [E258A], the “functional phenotype (antigen recognition versus TCR-ligand binding)” value (S14 CTL [2]) was “weak agonists”.

With IASA-YIPAAEK(ABA)I [S256A] the “functional phenotype (antigen recognition versus TCR-ligand binding)” value (S17 CTL [3]) was “strong agonists”.

For IASA-YISSAEK(ABA)I [P255S], the “effect of blocking of CD8 (SF1-1.1.1 Fab') on IFN-γ production” value (S17 CTL [1]) was “substantially increased” and the “functional phenotype (antigen recognition versus TCR-ligand binding)” value (S17 CTL [3]) was “weak agonists”.

For IASA-YIASAEK(ABA)I [P255A], the “functional phenotype (antigen recognition versus TCR-ligand binding)” value (T1 CTL) was “strong agonists”.

For IASA-YILSAEK(ABA)I [P255L], the functional phenotype (S14 CTL [4]) is given as “antagonist”.
